Hits are enriched below; roughly 1.4% of the tested compounds scored in any of these assays.
GSK3B inh – human GSK3beta kinase inhibitors, primary screen, biochemical, cell-free homogeneous, HTS. Glycogen synthase kinase-3 beta (Homo sapiens), P49841. GST-GSK3beta kinase, ADP-Glo luminescence, 60 min; stronger effect = lower value. activity score (negative = inhibition), % at 10 µM. actives 0.038% (n = 300,000). AID 2097, 2009;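 active = more than half of replicate wells score below -50%, meaning over 50% inhibition versus plate controls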;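 also: 0% = median DMSO wells and -100% = median GW8510 positive control wells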
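Test system: GST-fused GSK3beta enzyme, cell-free | Quantity: 1.6 ng GST-GSK3beta enzyme per well | Reagent: 25 µM ATP with peptide substrate | Schedule: 60 min enzyme reaction, room temperature | Signal: Luminescent ADP-Glo measurement of ADP formed | Read-out basis: Score relative to plate controls | Control set: DMSO and 20 µM GW8510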
GSK3A inh – blockers of GSK3A enzyme activity – biochemical, luminescence, cell-free homogeneous, HTS, primary screen; GSK-3 alpha kinase, ADP-Glo luminescence, 60 min; Glycogen synthase kinase-3 alpha (Homo sapiens), P49840; AID 2650, 2010; inhibition, % at 10 µM; actives 0.1% (n = 320,000);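 active = more than half of replicates show inhibition above 20%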;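 also: GST-tagged GSK-3 alpha with peptide substrate and 25 µM ATP; 0% = DMSO neutral wells and 100% = GW8510 positive control wells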
CDK5 inh – inhibitors of human CDK5/p35 kinase, primary screen, biochemical, single concentration | AID 488839, 2010 | actives 0.01% (n = 330,000) | inhibition, % at 10 µM | Recombinant CDK5/p35, ADP-Glo luminescence, 60 min;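 active = highest replicate inhibition of at least 50% and at least 75% of replicates reaching 50%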;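 also: plate controls were DMSO neutral control for no effect and GW8510 at 10 µM for full effect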
Target sequence (Q00535 whole entry, looked up): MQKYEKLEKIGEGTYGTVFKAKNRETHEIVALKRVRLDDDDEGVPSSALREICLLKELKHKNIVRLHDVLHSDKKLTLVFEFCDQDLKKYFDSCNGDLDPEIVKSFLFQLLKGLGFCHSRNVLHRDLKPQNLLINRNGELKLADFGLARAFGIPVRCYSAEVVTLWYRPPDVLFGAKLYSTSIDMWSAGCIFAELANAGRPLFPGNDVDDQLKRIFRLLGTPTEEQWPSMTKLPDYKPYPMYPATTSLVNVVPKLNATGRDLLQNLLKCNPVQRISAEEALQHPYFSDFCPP
Target sequence (Q15078 whole entry, looked up): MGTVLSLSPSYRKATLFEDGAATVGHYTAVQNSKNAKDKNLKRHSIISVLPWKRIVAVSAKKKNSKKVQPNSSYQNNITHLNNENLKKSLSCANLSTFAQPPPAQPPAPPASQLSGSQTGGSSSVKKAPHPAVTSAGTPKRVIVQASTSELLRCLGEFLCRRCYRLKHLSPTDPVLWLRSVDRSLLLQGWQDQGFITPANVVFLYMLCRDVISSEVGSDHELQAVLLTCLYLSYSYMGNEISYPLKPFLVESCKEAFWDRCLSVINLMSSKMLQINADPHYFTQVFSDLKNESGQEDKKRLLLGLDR
Env fusion inh – inhibitors of HIV-1 Env-driven cell-cell fusion, primary screen, HeLa-JRFL effector, CEM21 target cells, luciferase; actives 1.1% (n = 360,000); inhibition, % at 12.3 µM; AID 651610, 2012;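 active = mean replicate inhibition score of at least 50 and every replicate individually at or above 50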;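 also: 0% = plate neutral controls and 100% = maraviroc near 300 nM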
STK33 kinase inh – inhibitors of purified STK33 kinase, primary screen, biochemical, ADP-Glo luminescence, homogeneous, cell-free. actives 0.073% (n = 320,000). MBP phosphorylation. inhibition, % at 10 µM;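 active = inhibition at or above 25%, using the most active replicate where run in duplicate; inactive = inhibition below 25%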
GSIS activator – GLuc luminescence reporter in INS-1E cells, primary screen for activators of glucose-dependent secretion of insulin. INS-1E GLuc reporter insulin secretion, 2-3 h. activation, % at 16.6 µM. actives 0.61% (n = 370,000). AID 743287, 2014;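 active = lowest replicate activation of at least 40%, so every replicate reaches that level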;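 also: 0% = median of neutral control wells and 100% = median of IBMX positive control wells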
* = called active by the depositor; [ ] = another dose, or the depositor's remark.

What do the screens show for `Nc1nc(NCCOCCO)nc(NCC2CCCO2)c1[N+](=O)[O-]` (configuration not stated)?
GSK3B inh: -60*; GSK3A inh: 60*; CDK5 inh: 1; Env fusion inh: -6; STK33 kinase inh: -1; GSIS activator: -12

Results for NNC(=O)c1cccc(O)c1 ?
GSK3B inh: -3; GSK3A inh: 1; CDK5 inh: 0; Env fusion inh: inconclusive; STK33 kinase inh: 0; GSIS activator: 43*

How did CN(C)Cc1cn(CC[C@@H]2CC[C@H](N)[C@H](CO)O2)nn1 do in these assays?
Env fusion inh: 63*[16.7 µM]; GSIS activator: -4

How did COc1cc(C(=O)NC(=S)Nc2ccc(NC(=O)c3ccco3)cc2)cc(OC)c1OC do in these assays?
GSK3B inh: -5; GSK3A inh: 1; CDK5 inh: -1; Env fusion inh: 21; STK33 kinase inh: -1; GSIS activator: 4

Results for Cc1cccc(C(=O)OC2CCN(C)CC2)c1 ?
GSK3B inh: 1; GSK3A inh: 2; CDK5 inh: 1; Env fusion inh: -11; STK33 kinase inh: -2; GSIS activator: 14

Results for COc1ccc2c3c([nH]c2c1)[C@@H](CO)N(C(=O)c1cccnc1)CC31CCN(Cc2cccnc2)CC1 ?
GSIS activator: -11

How did O=C(Nc1ccccc1F)c1ccc(CN2CCc3ccccc3C2)cc1 do in these assays?
GSK3B inh: -3; GSK3A inh: -3; CDK5 inh: 0; Env fusion inh: 14; STK33 kinase inh: 0

How did CO[C@H]1CN(C)C(=O)c2cc(NC(=O)c3ccccc3)ccc2OC[C@@H](C)N(CC2CC2)C[C@@H]1C do in these assays?
Env fusion inh: -15[16.7 µM]; GSIS activator: -10

What do the screens show for `COc1ccc(CNC(=O)c2cnn3c(C(F)F)cc(C)nc23)cc1`?
GSK3B inh: -4; GSK3A inh: 4; CDK5 inh: 0; STK33 kinase inh: -1; GSIS activator: 80*

How did C[C@@H]1CN([C@@H](C)CO)C(=O)Cc2cc(NC(=O)Nc3ccc(F)cc3)ccc2O[C@H]1CN(C)S(=O)(=O)c1cccs1 do in these assays?
Env fusion inh: -3[16.7 µM]; GSIS activator: -14

How did Cc1ccc(CN(C(=O)c2cc(=O)c3cc(C)cc(C)c3o2)C2CCS(=O)(=O)C2)cc1 (configuration not stated) do in these assays?
GSK3B inh: 9; GSK3A inh: -3; Env fusion inh: -1; STK33 kinase inh: 2; GSIS activator: 29

What do the screens show for `Cc1ccc(C2(C)CC(C)(C)N(C(=O)CSc3nnc(C)s3)c3ccccc32)cc1` (configuration not stated)?
GSK3B inh: -2; GSK3A inh: 1; CDK5 inh: -3; Env fusion inh: 26; STK33 kinase inh: 0; GSIS activator: -35

How did CCNC(=O)C[C@H]1CC[C@@H]2[C@@H](COc3ccc(NC(=O)Nc4cccc(OC)c4)cc3C(=O)N2C)O1 do in these assays?
Env fusion inh: 59*[16.7 µM]; GSIS activator: -3

How did COc1ccc([C@H]2CC(=O)C=C(c3ccc(F)cc3OCc3ccccc3)C2)cc1 do in these assays?
GSK3A inh: -2; CDK5 inh: 0; Env fusion inh: 20; STK33 kinase inh: -3; GSIS activator: 6

What do the screens show for `COc1ccc(S(=O)(=O)Nc2ccc3c(c2)CC(=O)N([C@@H](C)CO)C[C@H](C)[C@@H](CN(C)S(=O)(=O)c2ccccc2)O3)cc1`?
Env fusion inh: -8[16.7 µM]; GSIS activator: 1

Results for O=C(Nc1ccc(F)cc1)c1cccnc1Oc1ccccc1 ?
GSK3B inh: -1; GSK3A inh: -5; CDK5 inh: 1; Env fusion inh: -5; STK33 kinase inh: 1; GSIS activator: 89*

How did CO[C@@H]1CN(C)C(=O)c2ccc(NC(=O)C3CCC3)cc2OC[C@H](C)N(CC2CCCCC2)C[C@@H]1C do in these assays?
Env fusion inh: 7[16.7 µM]; GSIS activator: -3

Results for Cc1noc(C)c1NC(=O)Nc1ccc2c(c1)C(=O)N([C@@H](C)CO)C[C@H](C)[C@@H](CN(C)Cc1ccc(Cl)c(Cl)c1)OCCCC[C@H](C)O2 ?
Env fusion inh: 18[16.7 µM]; GSIS activator: -18

How did O=C(c1ccccc1O)N1N=C(C(F)(F)F)CC1(O)c1ccc([N+](=O)[O-])cc1 (configuration not stated) do in these assays?
GSK3B inh: 0; GSK3A inh: -3; CDK5 inh: 0; Env fusion inh: 59*; STK33 kinase inh: -1; GSIS activator: -21

How did CCCC(=O)Nc1ccc2c(c1)OC[C@@H](C)N(CCC(F)(F)F)C[C@@H](C)[C@H](OC)CN(C)C2=O do in these assays?
GSIS activator: -8

Results for CC(C)OCCCNc1ncnc2c1[nH]c1ccccc12 ?
GSK3B inh: -2; GSK3A inh: 3; CDK5 inh: -1; Env fusion inh: 78*; STK33 kinase inh: 2; GSIS activator: -25

Results for Brc1ccccc1-c1nnc2sc(Cc3ccccc3)nn12 ?
GSK3B inh: 4; GSK3A inh: 1; CDK5 inh: 2; Env fusion inh: 57*; STK33 kinase inh: -1

What do the screens show for `O=C(Nc1ccc(F)cc1)C1COc2ccccc2O1` (configuration not stated)?
GSK3B inh: -1; GSK3A inh: 0; CDK5 inh: -3; Env fusion inh: -17; STK33 kinase inh: -1; GSIS activator: 184*

How did COc1ccc(-c2noc(CCCCC(=O)N3CCN(c4cc(C)ccc4C)CC3)n2)cc1 do in these assays?
CDK5 inh: 0; Env fusion inh: 68*; GSIS activator: -53

Screens from PubChem.
